Assay results published in ChEMBL document CHEMBL4359856, “Strategies to develop selective CB2 receptor agonists from indole carboxamide synthetic cannabinoids” (Eur J Med Chem, 2019).
pEC50: −log10 of the molar value.

Assays:
Cannabinoid receptor 2 [1] = biological target: T1, Cannabinoid receptor 2 (Homo sapiens, UniProt P34972); assay: Agonist activity at human CB2 receptor expressed in AtT-20 cells at 10 uM measured every 2 secs for 2 mins by FLIPR assay relative to control; assay type: cell-based
T1 sequence (P34972 whole entry): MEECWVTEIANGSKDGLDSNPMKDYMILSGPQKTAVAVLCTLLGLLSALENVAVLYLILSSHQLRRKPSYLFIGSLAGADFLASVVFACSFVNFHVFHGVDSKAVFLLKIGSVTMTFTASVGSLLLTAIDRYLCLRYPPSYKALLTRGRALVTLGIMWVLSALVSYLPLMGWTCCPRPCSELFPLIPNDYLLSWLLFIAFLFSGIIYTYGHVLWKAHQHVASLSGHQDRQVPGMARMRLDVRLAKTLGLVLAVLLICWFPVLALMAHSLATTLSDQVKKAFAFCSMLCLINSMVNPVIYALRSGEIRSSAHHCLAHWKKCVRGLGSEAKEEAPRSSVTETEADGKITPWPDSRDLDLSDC

Cannabinoid receptor 1 [2] = biological target: T2, Cannabinoid receptor 1 (Homo sapiens, UniProt P21554); assay: Agonist activity at human CB1 receptor expressed in AtT-20 cells at 10 uM measured every 2 secs for 2 mins by FLIPR assay relative to control; assay type: cell-based; conditions: read-out: Activity
T2 sequence (P21554 whole entry): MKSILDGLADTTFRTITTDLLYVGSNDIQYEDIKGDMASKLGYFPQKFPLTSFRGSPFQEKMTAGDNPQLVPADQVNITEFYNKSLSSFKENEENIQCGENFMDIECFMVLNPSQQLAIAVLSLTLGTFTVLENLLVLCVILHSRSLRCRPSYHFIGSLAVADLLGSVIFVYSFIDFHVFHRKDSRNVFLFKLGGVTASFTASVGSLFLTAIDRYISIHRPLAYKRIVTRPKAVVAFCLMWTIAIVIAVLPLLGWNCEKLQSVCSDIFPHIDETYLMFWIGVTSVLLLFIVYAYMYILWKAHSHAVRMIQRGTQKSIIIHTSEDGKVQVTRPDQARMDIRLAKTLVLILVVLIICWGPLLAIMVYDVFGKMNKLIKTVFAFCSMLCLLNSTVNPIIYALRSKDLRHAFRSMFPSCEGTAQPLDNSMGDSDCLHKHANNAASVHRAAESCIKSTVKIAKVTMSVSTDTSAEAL

Cannabinoid receptor 1 [3] = biological target: T2, Cannabinoid receptor 1; assay: Agonist activity at human CB1 receptor expressed in AtT-20 cells measured every 2 secs for 2 mins by FLIPR assay; assay type: cell-based
In short: (§1)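 After vehicle subtraction, the change was taken as % of baseline. The final DMSO concentration was ≤0.1%. EC50 came from four-parameter concentration–response fits. Each experiment was run in duplicate, with at least three independent experiments; values are mean ± SEM.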

Cannabinoid receptor 2 [4] = biological target: T1, Cannabinoid receptor 2; assay: Agonist activity at human CB2 receptor expressed in AtT-20 cells at 1 uM measured every 2 secs for 2 mins by FLIPR assay relative to control; assay type: cell-based
In short: as §1, with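 “In AtT-20 cells stably expressing human CB1 or CB2, membrane-potential dye fluorescence (530/565 nm) was recorded at 37 °C. After” for “After”, “fits. […]” for “fits.”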

Cannabinoid receptor 2 [5] = biological target: T1, Cannabinoid receptor 2; assay: Agonist activity at human CB2 receptor expressed in AtT-20 cells measured every 2 secs for 2 mins by FLIPR assay; assay type: cell-based; in short: as §1
Cannabinoid receptor 1 [6] = biological target: T2, Cannabinoid receptor 1; assay: Agonist activity at human CB1 receptor expressed in AtT-20 cells at 1 uM measured every 2 secs for 2 mins by FLIPR assay relative to control; assay type: cell-based; in short: as §1
[7] = Selectivity index, ratio of EC50 for human CB1 receptor expressed in AtT-20 cells to EC50 for human CB2 receptor expressed in AtT-20 cells

CC(C)[C@H](NC(=O)c1cc2ccccc2n1CCCCCO)C(N)=O
Activity (Cannabinoid receptor 2 [1]): < 50% | activity at 10 µM (Cannabinoid receptor 1 [2]): < 50%

O=C(NC12CC3CC(CC(C3)C1)C2)c1cn(CCCCCO)c2ncccc12
pEC50 (Cannabinoid receptor 1 [3]): < 5.00 | Emax (Cannabinoid receptor 2 [4]): 93% | pEC50 (Cannabinoid receptor 2 [5]): 7.31 | activity at 10 µM (Cannabinoid receptor 1 [2]): < 50%

CC(C)(C)[C@H](NC(=O)c1cn(CCCCCO)c2ncccc12)C(N)=O
pEC50 (Cannabinoid receptor 1 [3]): 6.31 | Emax (Cannabinoid receptor 2 [4]): 96% | pEC50 (Cannabinoid receptor 2 [5]): 7.30 | Emax at 1 µM (Cannabinoid receptor 1 [6]): 98%

CC(C)(C)[C@H](NC(=O)c1cc2ccccc2n1CCCCCO)C(N)=O
activity at 10 µM (Cannabinoid receptor 1 [2]): < 50%

CCCCCn1nc(C(=O)NC23CC4CC(CC(C4)C2)C3)c2cccnc21
pEC50 (Cannabinoid receptor 1 [3]): 6.08 | Ratio EC50 [7]: 7 | Emax (Cannabinoid receptor 2 [4]): 104% | pEC50 (Cannabinoid receptor 2 [5]): 6.91 | Emax at 1 µM (Cannabinoid receptor 1 [6]): 97%

COC(=O)[C@@H](NC(=O)c1cc2ccccc2n1CCCCCO)C(C)C
Activity (Cannabinoid receptor 2 [1]): < 50% | activity at 10 µM (Cannabinoid receptor 1 [2]): < 50%

CCCCCn1c(C(=O)NC23CC4CC(CC(C4)C2)C3)cc2ccccc21
activity at 10 µM (Cannabinoid receptor 1 [2]): < 50%

CCCCCn1cc(C(=O)N[C@H](C(=O)OC)C(C)C)c2cccnc21
pEC50 (Cannabinoid receptor 1 [3]): 7.25 | Emax (Cannabinoid receptor 2 [4]): 98% | pEC50 (Cannabinoid receptor 2 [5]): 7.82 | Emax at 1 µM (Cannabinoid receptor 1 [6]): 97%

CCCCCn1cc(C(=O)NC(C)(C)c2ccccc2)c2cccnc21
pEC50 (Cannabinoid receptor 1 [3]): 7.46 | Emax (Cannabinoid receptor 2 [4]): 96% | pEC50 (Cannabinoid receptor 2 [5]): 6.98 | Emax at 1 µM (Cannabinoid receptor 1 [6]): 106%

CC(C)(C)[C@H](NC(=O)c1cc2ccccc2n1CCCCC(F)F)C(N)=O
Emax (Cannabinoid receptor 2 [4]): 128% | pEC50 (Cannabinoid receptor 2 [5]): 5.26 | activity at 10 µM (Cannabinoid receptor 1 [2]): < 50%

CCCCCn1cc(C(=O)NC23CC4CC(CC(C4)C2)C3)c2cccnc21
pEC50 (Cannabinoid receptor 1 [3]): 6.82 | Ratio EC50 [7]: 3.5 | Emax (Cannabinoid receptor 2 [4]): 101% | pEC50 (Cannabinoid receptor 2 [5]): 7.37 | Emax at 1 µM (Cannabinoid receptor 1 [6]): 75%

CCCCCn1c(C(=O)NC23CC4CC(CC(C4)C2)C3)cc2cccnc21
Activity (Cannabinoid receptor 2 [1]): < 50% | activity at 10 µM (Cannabinoid receptor 1 [2]): < 50%

CCCCCCC(C)(C)c1ccc([C@@H]2C[C@H](O)CC[C@H]2CCCO)c(O)c1
Emax (Cannabinoid receptor 2 [4]): 106%

CCCCCn1c(C(=O)N[C@H](C(=O)OC)C(C)(C)C)cc2ccccc21
activity at 10 µM (Cannabinoid receptor 1 [2]): < 50%

CCCCCn1c(C(=O)N[C@H](C(N)=O)C(C)(C)C)cc2ccccc21
pEC50 (Cannabinoid receptor 1 [3]): < 5.00 | Emax (Cannabinoid receptor 2 [4]): 73% | pEC50 (Cannabinoid receptor 2 [5]): 6.72 | activity at 10 µM (Cannabinoid receptor 1 [2]): < 50%

COC(=O)[C@@H](NC(=O)c1cn(CCCCCO)c2ncccc12)C(C)(C)C
pEC50 (Cannabinoid receptor 1 [3]): 6.63 | Emax (Cannabinoid receptor 2 [4]): 96% | pEC50 (Cannabinoid receptor 2 [5]): 7.72 | Emax at 1 µM (Cannabinoid receptor 1 [6]): 99%

CCCCCn1cccc2c(C(=O)NC34CC5CC(CC(C5)C3)C4)cnc1-2
Activity (Cannabinoid receptor 2 [1]): < 50% | activity at 10 µM (Cannabinoid receptor 1 [2]): < 50%

CCCCCn1cc(C(=O)N[C@H](C(=O)OC)C(C)(C)C)c2cccnc21
pEC50 (Cannabinoid receptor 1 [3]): 8.77 | Emax (Cannabinoid receptor 2 [4]): 102% | pEC50 (Cannabinoid receptor 2 [5]): 8.37 | Emax at 1 µM (Cannabinoid receptor 1 [6]): 103%

CCCCCn1c(C(=O)N[C@H](C(N)=O)C(C)C)cc2ccccc21
Emax (Cannabinoid receptor 2 [4]): 74% | pEC50 (Cannabinoid receptor 2 [5]): 6.13 | activity at 10 µM (Cannabinoid receptor 1 [2]): < 50%

CCCCCn1cc(C(=O)N[C@H](C(N)=O)C(C)C)c2cccnc21
pEC50 (Cannabinoid receptor 1 [3]): 6.92 | Emax (Cannabinoid receptor 2 [4]): 103% | pEC50 (Cannabinoid receptor 2 [5]): 7.24 | Emax at 1 µM (Cannabinoid receptor 1 [6]): 117%

CCCCCn1c(C(=O)NC(C)(C)c2ccccc2)cc2ccccc21
activity at 10 µM (Cannabinoid receptor 1 [2]): < 50%

CCCCCn1c(C(=O)N[C@H](C(=O)OC)C(C)C)cc2ccccc21
Emax (Cannabinoid receptor 2 [4]): 74% | pEC50 (Cannabinoid receptor 2 [5]): 6.15 | activity at 10 µM (Cannabinoid receptor 1 [2]): < 50%

CC(C)(NC(=O)c1cc2ccccc2n1CCCCCO)c1ccccc1
Emax (Cannabinoid receptor 2 [4]): 88% | pEC50 (Cannabinoid receptor 2 [5]): 6.66 | activity at 10 µM (Cannabinoid receptor 1 [2]): < 50%

CCCCCn1cc(C(=O)N[C@H](C(N)=O)C(C)(C)C)c2cccnc21
pEC50 (Cannabinoid receptor 1 [3]): 8.40 | Emax (Cannabinoid receptor 2 [4]): 94% | pEC50 (Cannabinoid receptor 2 [5]): 8.30 | Emax at 1 µM (Cannabinoid receptor 1 [6]): 110%

CC(C)(NC(=O)c1cn(CCCCCO)c2ncccc12)c1ccccc1
pEC50 (Cannabinoid receptor 1 [3]): 6.33 | Emax (Cannabinoid receptor 2 [4]): 95% | pEC50 (Cannabinoid receptor 2 [5]): 6.82 | Emax at 1 µM (Cannabinoid receptor 1 [6]): 110%

CCCCCn1cc(C(=O)NC23CC4CC(CC(C4)C2)C3)c2ccccc21
pEC50 (Cannabinoid receptor 1 [3]): 7.13 | Emax (Cannabinoid receptor 2 [4]): 85% | pEC50 (Cannabinoid receptor 2 [5]): 7.02 | Emax at 1 µM (Cannabinoid receptor 1 [6]): 108%

COC(=O)[C@@H](NC(=O)c1cc2ccccc2n1CCCCCO)C(C)(C)C
Activity (Cannabinoid receptor 2 [1]): < 50% | activity at 10 µM (Cannabinoid receptor 1 [2]): < 50%
